From ChEMBL document CHEMBL3259519, “Targeting triple-negative breast cancer cells with 6,7-bis(hydroxymethyl)-1H,3H-pyrrolo[1,2-c]thiazoles” (Eur J Med Chem, 2014)
The source made the active and inactive calls. No cut-off for these calls is given here.

How the values were obtained:
HCC1806 [1] = test: Cell cycle arrest in ER, PR, HER2-deficient human HCC1806 cells as accumulation at pre-G0 phase phase at IC50 after 48 hrs by propidium staining-based FACS analysis; assay type: functional
Method in brief: (§1)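 2x10^6 cells were attached overnight, then exposed to IC50 for 48 h (DMSO 0.1%). They were fixed in ice-cold 70% ethanol for 30 min in the dark, PBS-washed and stained with PI/RNase for 15 min at RT. Flow cytometry used 488 nm excitation and a 585/42 filter. Sub-G0, G0/G1, S and G2/M fractions were reported as mean ± SD (n≥5).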

MCF7 [2] = test: Induction of DNA strand break in human MCF7 cells expressing ER and BRCA2 at IC50 after 48 hrs by alkaline comet assay; assay type: functional, cell-based
Method in brief: (§2)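 5x10^5 cells got IC50 or 3x IC50 for 48 h (DMSO 0.1%); H2O2-treated cells served as positive control. Cells in 1% low-melt agarose went onto slides precoated with normal-melt agarose. Slides were lysed overnight in alkaline buffer (2.5 M NaCl, EDTA, Tris, DMSO, Triton X-100). Electrophoresis ran in 300 mM NaOH/1 mM EDTA (pH>13) at 25 V for 15 min. Slides were neutralized in Tris pH 7.4 and stained with 25 µg/mL ethidium bromide for fluorescence microscopy.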

MCF7 [3] = test: Induction of DNA strand break in human MCF7 cells expressing ER and BRCA2 at 3 x IC50 after 48 hrs by alkaline comet assay; assay type: functional, cell-based; method in brief: as §2
HCC1806 [4] = test: Induction of DNA strand break in ER, PR, HER2-deficient human HCC1806 cells at IC50 after 48 hrs by alkaline comet assay; assay type: functional, cell-based; method in brief: as §2
HCC1806 [5] = test: Induction of DNA strand break in ER, PR, HER2-deficient human HCC1806 cells at 3 x IC50 after 48 hrs by alkaline comet assay; assay type: functional, cell-based; method in brief: as §2
HCC1806 [6] = test: Antiproliferative activity against ER, PR, HER2-deficient human HCC1806 cells as growth inhibition after 24 hrs by MTT assay; assay type: functional, cell-based; conditions: HCC1806, 24 h
Method in brief: (§3)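 Cells were seeded at 2x10^4/well and left to attach overnight. Compounds in DMSO were diluted in medium and applied for 24, 48, 72 or 96 h. Cells were then PBS-washed and given 0.5 mg/mL MTT (pH 7.4) at 37 °C for 4 h. Formazan was dissolved in acid isopropanol. IC50 came from dose-response curves by exponential decay fitting (r2>0.9), with 95% CI.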

HCC1806 [7] = test: Antiproliferative activity against ER, PR, HER2-deficient human HCC1806 cells as growth inhibition after 48 hrs by MTT assay; assay type: functional, cell-based; conditions: HCC1806, 48 h; method in brief: as §3
HCC1806 [8] = test: Antiproliferative activity against ER, PR, HER2-deficient human HCC1806 cells as growth inhibition after 72 hrs by MTT assay; assay type: functional, cell-based; conditions: HCC1806, 72 h; method in brief: as §3
HCC1806 [9] = test: Antiproliferative activity against ER, PR, HER2-deficient human HCC1806 cells as growth inhibition after 96 hrs by MTT assay; assay type: functional, cell-based; conditions: HCC1806, 96 h; method in brief: as §3
HCC1954 [10] = test: Antiproliferative activity against human HCC1954 cells expressing HER2 assessed as growth inhibition after 24 hrs by MTT assay; assay type: functional, cell-based; conditions: HCC1954, 24 h; method in brief: as §3
HCC1954 [11] = test: Antiproliferative activity against human HCC1954 cells expressing HER2 assessed as growth inhibition after 48 hrs by MTT assay; assay type: functional, cell-based; conditions: HCC1954, 48 h; method in brief: as §3
HCC1954 [12] = test: Antiproliferative activity against human HCC1954 cells expressing HER2 assessed as growth inhibition after 72 hrs by MTT assay; assay type: functional, cell-based; conditions: HCC1954, 72 h; method in brief: as §3
HCC1954 [13] = test: Antiproliferative activity against human HCC1954 cells expressing HER2 assessed as growth inhibition after 96 hrs by MTT assay; assay type: functional, cell-based; conditions: HCC1954, 96 h; method in brief: as §3
MCF7 [14] = test: Antiproliferative activity against human MCF7 cells expressing ER and BRCA2 assessed as growth inhibition after 24 hrs by MTT assay; assay type: functional, cell-based; conditions: MCF7, 24 h; method in brief: as §3
MCF7 [15] = test: Antiproliferative activity against human MCF7 cells expressing ER and BRCA2 assessed as growth inhibition after 48 hrs by MTT assay; assay type: functional, cell-based; conditions: MCF7, 48 h; method in brief: as §3
MCF7 [16] = test: Antiproliferative activity against human MCF7 cells expressing ER and BRCA2 assessed as growth inhibition after 72 hrs by MTT assay; assay type: functional, cell-based; conditions: MCF7, 72 h; method in brief: as §3
MCF7 [17] = test: Antiproliferative activity against human MCF7 cells expressing ER and BRCA2 assessed as growth inhibition after 96 hrs by MTT assay; assay type: functional, cell-based; conditions: MCF7, 96 h; method in brief: as §3
MCF7 [18] = test: Cytotoxicity against human MCF7 cells expressing ER and BRCA2 assessed as reduction of survival factor at IC50 incubated for 48 hrs measured after 12 days by crystal violet staining-based clonogenic assay; assay type: functional, cell-based
HCC1806 [19] = test: Cytotoxicity against ER, PR, HER2-deficient human HCC1806 cells as reduction of survival factor at IC50 incubated for 48 hrs measured after 12 days by crystal violet staining-based clonogenic assay; assay type: functional
MCF7 [20] = test: Cytotoxicity against human MCF7 cells expressing ER and BRCA2 assessed as reduction of total protein content at IC50 after 48 hrs by SRB assay relative to control; assay type: functional; parameters: scale not given: the % may be the effect or the level left
HCC1806 [21] = test: Cytotoxicity against ER, PR, HER2-deficient human HCC1806 cells as reduction of total protein content at IC50 incubated for 48 hrs by SRB assay relative to control; assay type: functional; parameters: scale not given: the % may be the effect or the level left
MCF7 [22] = test: Induction of apoptosis in human MCF7 cells expressing ER and BRCA2 assessed as decrease in viable cells at IC50 after 48 hrs by Annexin V/propidium iodide staining-based flow cytometry relative to control; assay type: functional
Method in brief: (§4)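 2x10^6 cells were attached overnight, then given IC50 for 48 h (DMSO 0.1%). PBS-washed cells were stained with Annexin V-FITC and PI in binding buffer for 15 min at 4 °C in the dark. Flow cytometry used 488 nm excitation. Cells were gated as viable, apoptotic, late apoptotic/necrotic or necrotic, reported as mean ± SD (n≥5).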

HCC1806 [23] = test: Induction of apoptosis in triple negative ER, PR, HER2-deficient human HCC1806 cells assessed as increase of late apoptotic/nectrotic cells at IC50 after 48 hrs by Annexin V/propidium iodide staining-based flow cytometry relative to control; assay type: functional, cell-based; method in brief: as §4
HCC1806 [24] = test: Induction of apoptosis in triple negative ER, PR, HER2-deficient human HCC1806 cells assessed as decrease of viable cells at IC50 after 48 hrs by Annexin V/propidium iodide staining-based flow cytometry relative to control; assay type: functional; method in brief: as §4
MCF7 [25] = test: Induction of apoptosis in human MCF7 cells expressing ER and BRCA2 assessed as increase of late apoptotic/nectrotic cells at IC50 after 48 hrs by Annexin V/propidium iodide staining-based flow cytometry relative to control; assay type: functional, cell-based; method in brief: as §4
MCF7 [26] = test: Induction of apoptosis in human MCF7 cells expressing ER and BRCA2 assessed as early apoptotic cells at IC50 after 48 hrs by Annexin V/propidium iodide staining-based flow cytometry relative to control; assay type: functional, cell-based; method in brief: as §4
MCF7 [27] = test: Induction of apoptosis in human MCF7 cells expressing ER and BRCA2 assessed as increase of necrotic cells at IC50 after 48 hrs by Annexin V/propidium iodide staining-based flow cytometry relative to control; assay type: functional, cell-based; method in brief: as §4
HCC1806 [28] = test: Induction of apoptosis in triple negative ER, PR, HER2-deficient human HCC1806 cells assessed as increase of necrotic cells at IC50 after 48 hrs by Annexin V/propidium iodide staining-based flow cytometry relative to control; assay type: functional, cell-based; method in brief: as §4
MCF7 [29] = test: Induction of apoptosis in human MCF7 cells expressing ER and BRCA2 assessed as increase in p53 expression at IC50 after 48 hrs by Western blotting analysis relative to control; assay type: functional, cell-based
Method in brief: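 Cells were treated with IC50 for 48 h and lysed on ice in RIPA with protease inhibitors, then sonicated and centrifuged. Protein was quantified by BCA and separated on 10% SDS-PAGE, then transferred and blocked with 4% BSA/TBS-T. Blots were probed overnight at 4 °C with anti-p53 (DO7) and actin, then anti-mouse secondary. ECF fluorescence was scanned and quantified.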

MCF7 [30] = test: Cell cycle arrest in human MCF7 cells expressing ER and BRCA2 assessed as decrease in accumulation at G0/G1 phase at IC50 after 48 hrs by propidium staining-based FACS analysis; assay type: functional; method in brief: as §1
MCF7 [31] = test: Cell cycle arrest in human MCF7 cells expressing ER and BRCA2 assessed as increase in accumulation at S phase at IC50 after 48 hrs by propidium staining-based FACS analysis; assay type: functional; method in brief: as §1
MCF7 [32] = test: Cell cycle arrest in human MCF7 cells expressing ER and BRCA2 assessed as blockade at G2/M phase at IC50 after 48 hrs by propidium staining-based FACS analysis; assay type: functional; method in brief: as §1
HCC1806 [33] = test: Cell cycle arrest in ER, PR, HER2-deficient human HCC1806 cells as accumulation at S phase at IC50 after 48 hrs by propidium staining-based FACS analysis; assay type: functional; method in brief: as §1
HCC1806 [34] = test: Cell cycle arrest in ER, PR, HER2-deficient human HCC1806 cells as decrease in accumulation at G0/G1 phase at IC50 after 48 hrs by propidium staining-based FACS analysis; assay type: functional; method in brief: as §1
HCC1806 [35] = test: Induction of apoptosis in ER, PR, HER2-deficient human HCC1806 cells as increase in Bax/Bcl2 expression ratio at IC50 after 48 hrs by flow cytometry relative to control
MCF7 [36] = test: Induction of apoptosis in human MCF7 cells expressing ER and BRCA2 assessed as increase in Bax/Bcl2 expression ratio at IC50 after 48 hrs by flow cytometry relative to control
HCC1806 [37] = test: Induction of apoptosis in triple negative ER, PR, HER2-deficient human HCC1806 cells assessed as reduction of long term cell survival at IC50 after 48 hrs by clonogenic assay relative to control
HCC1806 [38] = test: Cell cycle arrest in ER, PR, HER2-deficient human HCC1806 cells as blockade at G0/G1 phase at IC50 after 48 hrs by propidium staining-based FACS analysis; assay type: functional; method in brief: as §1
HCC1806 [39] = test: Cell cycle arrest in ER, PR, HER2-deficient human HCC1806 cells as accumulation at G2/M phase at IC50 after 48 hrs by propidium staining-based FACS analysis; assay type: functional; method in brief: as §1

Compound | Activity (MCF7 [2]) | Activity (MCF7 [3]) | Activity (HCC1806 [4]) | Activity (HCC1806 [5]) | IC50 (HCC1806 [6]) [µM] | IC50 (HCC1806 [7]) [µM] | IC50 (HCC1806 [8]) [µM] | IC50 (HCC1806 [9]) [µM] | IC50 (HCC1954 [10]) [µM] | IC50 (HCC1954 [11]) [µM] | IC50 (HCC1954 [12]) [µM] | IC50 (HCC1954 [13]) [µM] | Activity (MCF7 [18]) | Activity (HCC1806 [19]) [%] | Activity (MCF7 [20]) [%] | Activity (HCC1806 [21]) [%] | Activity (MCF7 [22]) [%] | Activity (HCC1806 [23]) | Activity (HCC1806 [24]) | Activity (MCF7 [25]) | also measured
Cc1c(CO)c(CO)c2n1[C@@H](c1ccc(O)cc1)SC2 | Active | Active | Active | Active | 80.3 | 26.4 | 11.9 | 5.4 | > 100 | 65.6 | 46.6 | 27.4 | Active | <2 | 15.4 | 50 | 21.4 | Active | Active | Active | Activity (HCC1806 [1]): Active; IC50 (MCF7 [14]): > 100 µM; IC50 (MCF7 [15]): 86.2 µM; IC50 (MCF7 [16]): 53.9 µM; IC50 (MCF7 [17]): 29.5 µM; Activity (MCF7 [26]): Active; Activity (MCF7 [27]): Active; Activity (HCC1806 [28]): Active; Activity (MCF7 [29]): Active; Activity (MCF7 [30]): Active; Activity (MCF7 [31]): Active; Activity (MCF7 [32]): inactive; Activity (HCC1806 [33]): Active; Activity (HCC1806 [34]): Active; Activity (HCC1806 [35]): Active; Activity (MCF7 [36]): Active; Activity (HCC1806 [37]): 1.4%
Cc1c(CO)c(CO)c2n1[C@@H](c1ccccc1)SC2 | Active | Active | Active | Active | > 100 | 81.4 | 51.3 | 13.9 | 98.2 | 27 | 26.2 | 24.9 | Active | <2 | 50 | 50 | 55 | Active | 60% | Active | Activity (MCF7 [27]): Active; Activity (HCC1806 [28]): Active; Activity (MCF7 [30]): Active; Activity (MCF7 [31]): Active; Activity (MCF7 [32]): Active; Activity (HCC1806 [38]): Active; Activity (HCC1806 [33]): inactive; Activity (HCC1806 [39]): inactive
